Screening data: PubChem, several laboratories
MC4R ag barr: human MC4R agonism via beta-arrestin; P32245; U2OS MC4R beta-arrestin complementation, luminescence; percent of melanotan II response, DMSO zero; activation, % at 8.9 µM; hit rate 0.98% among 360,000;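 active = activation above a per-plate cutoff, the mean activation of sample wells on that plate plus 3 SD, cut at about 8% in these data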
Target sequence (P32245 whole entry, looked up): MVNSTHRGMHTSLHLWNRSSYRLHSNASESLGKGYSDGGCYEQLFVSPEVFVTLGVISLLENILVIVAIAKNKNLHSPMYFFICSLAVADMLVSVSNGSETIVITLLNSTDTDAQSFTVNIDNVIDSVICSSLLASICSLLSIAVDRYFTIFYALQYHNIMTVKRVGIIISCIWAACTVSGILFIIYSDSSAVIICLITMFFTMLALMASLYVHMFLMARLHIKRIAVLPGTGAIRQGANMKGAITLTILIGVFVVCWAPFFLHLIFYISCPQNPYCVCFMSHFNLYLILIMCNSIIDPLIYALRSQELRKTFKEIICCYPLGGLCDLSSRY
T cell HTS: modulates CD8 T cell binding to vesicles; hit rate 0.068% among 330,000; AID 2052; 2C CD8+ T cell-vesicle binding, flow cytometry; hits give low values; response (vesicle binding), % at 7 µM;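 active = response, share of CD8 T cells binding vesicles, and their 90th percentile fluorescence all below set limits, cut at about 80% in these data, passing the limit was not always enough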;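 note: values below 100% mean blocked vesicle binding to the CD8+ T cells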
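System: murine 2C transgenic CD8+ T lymphocytes; also added: QL9-loaded Drosophila micro-vesicles; times: binding 1.5 h at 37 °C; measured by: flow cytometry, PE anti-B7-1 (FL2) versus Alexa647 anti-CD8 (FL8), PFA-fixed; control set: Peptide-free naked vesicles (low) and QL9 vesicles with 0.7% DMSO vehicle (high)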
EP2 antag: inhibitors of human EP2 prostaglandin E2 receptor; C6 glioma cells expressing human EP2, cAMP TR-FRET; cells stimulated with saturating PGE2; inhibition, % at 25 µM; hit rate 0.52% among 260,000;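 active = percent inhibition above 40 after rounding to a whole number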;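 note: rat C6 glioma host cells with rolipram phosphodiesterase inhibitor present; the protocol text gives 20 µM as final concentration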
Target sequence (P43116 whole entry, looked up): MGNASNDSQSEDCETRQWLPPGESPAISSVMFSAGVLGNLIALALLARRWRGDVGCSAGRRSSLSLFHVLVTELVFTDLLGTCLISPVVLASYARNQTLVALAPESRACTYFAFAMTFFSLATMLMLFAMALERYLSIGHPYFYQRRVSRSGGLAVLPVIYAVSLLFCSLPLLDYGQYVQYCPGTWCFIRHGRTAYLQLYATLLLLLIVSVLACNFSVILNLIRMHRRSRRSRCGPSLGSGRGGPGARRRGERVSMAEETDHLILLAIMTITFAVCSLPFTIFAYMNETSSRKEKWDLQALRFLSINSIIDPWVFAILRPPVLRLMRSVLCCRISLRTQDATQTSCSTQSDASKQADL
MC4R antag cAMP: antagonists of human melanocortin 4 receptor (MC4R). P32245. MC4R-expressing cells, MTII-stimulated cAMP, LANCE TR-FRET. inhibition, % at 6.5 µM. hit rate 0.48% among 360,000. AID 540295;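 active = inhibition above its plate's cutoff, the mean of tested wells on that plate plus 3 SD, cut at about 29% in these data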;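 note: 0% = Melanotan II alone and 100% = Melanotan II plus saturating MCL0020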
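Test system: U2OS cells stably expressing human melanocortin 4 receptor (MC4R); also added: Melanotan II challenge; compound: 6.5 µM single dose; timing: 30-min compound preincubation, 1-h Melanotan II challenge, 1-h detection, room temperature; signal: Eu-cAMP/anti-cAMP TR-FRET, emission 671 nm; repeats: one well per compound, no replicates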
EP2 mod: modulators of human EP2 prostaglandin E2 receptor; induction, % at 25 µM; hit rate 0.83% among 260,000; EP2-expressing cells, cAMP HTRF FRET, PGE2 co-stimulation; P43116;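 active = compounds whose cAMP rise, as percent of the full-agonist control response, exceeds 60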;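 note: rat C6 glioma line stably carrying human EP2 under a CMV promoter; the protocol text gives 20 µM as final concentration; 100% = response of wells given 1 µM PGE2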
Granule exo inh: lytic granule exocytosis inhibition. TALL-104 LAMP-1 surface exposure, flow cytometry; cells stimulated with thapsigargin and PMA. hit rate 0.66% among 360,000. inhibition, % at 10 µM. AID 651702;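 active = inhibition above about 55%, limit read from the data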
MC4R barr ag: human MC4R beta-arrestin agonism confirmation | hit rate 31% among 2,400 | U2OS MC4R beta-arrestin recruitment, luminescence; scaled DMSO 0%, Melanotan II 100% | shares compounds with MC4R ag barr | activation, % at 8.9 µM;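 active = mean activation across replicates above the hit cutoff set in the earlier primary screen, cut at about 8% in these data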
MOR-DOR barr ag: activates mu-delta opioid heterodimer, MC4R agonist counter-screen. shares compounds with MC4R ag barr. U2OS PathHunter beta-arrestin, beta-gal luminescence; percent of deltorphin B response, DMSO zero. activation, % at 9.2 µM. hit rate 5.8% among 2,400. AID 602194;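 active = mean activation across replicates exceeds the hit threshold derived in the earlier primary screen, cut at about 18% in these data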;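 note: 100% = deltorphin B at 0.9 µM final and 0% = DMSO alone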
Numbers without * were called inactive; i = inactive; / = not tested or not shown. This is a sample that favours compounds with a hit; in the whole collection about 2.6% have one here.

SMILES	MC4R ag barr	T cell HTS	EP2 antag	MC4R antag cAMP	EP2 mod	Granule exo inh	MC4R barr ag	MOR-DOR barr ag
COC(=O)c1c(NC(C)=O)sc2c1CCN(Cc1ccccc1)C2	2	441	/	12	/	3	/	/
Cc1[nH]c(=O)c(C#N)c(C)c1Cl	-1	638	13	13	-1	2	/	/
COC(=O)c1ccc(C(=O)OC)c(NC(=O)CN2CCN(c3ccccc3)CC2)c1	15*	374	5	-3	17	5	14*	14
Cc1cccc(NC(=O)c2ccc3c(c2)C(=O)N(c2ccccn2)C3=O)c1C	0	323	/	10	/	6	/	/
Cn1nc(C(=O)Nc2cccc(Cl)c2)cc1C(=O)Nc1cccc(Cl)c1	14*	386	/	25	/	-3	2	7
Cc1ccc(NC(=O)/C(C#N)=C/c2ccc(Sc3nc(C)cc(C)n3)o2)cc1	23*	323	11	18	-1	4	6	22*
COc1ccc2c(c1)CCc1c(C(=O)Nc3ccc(OC)c(OC)c3)noc1-2	20*	230	7	1	0	-1	2	8
C[n+]1c(/C=C2/Sc3ccccc3N2CCCS(=O)(=O)[O-])ccc2ccccc21	/	/	12	/	-72	/	/	/
Cc1ccc(NC(=O)Cn2c(/C=C/c3ccccc3)nc3ccccc32)cc1C	17*	453	6	14	-7	2	-1	/
Cc1ccc(C2C(C#N)=C(N)Oc3cc(N)ccc32)cc1 (stereo not drawn)	-1	217	/	1	/	-21	/	/
COc1ccc(-c2csc(NC(=O)c3ccccc3NS(=O)(=O)c3ccc(F)c(F)c3)n2)cc1	15*	125	24	19	-23	28	4	3
CC1(Oc2ccc(Cl)cc2)CCN(Cc2ccc(-c3ccccn3)cc2)C1 (stereo not drawn)	13*	/	/	3	/	-1	7	8
Cc1ccc(S(=O)(=O)N2[C@@H](c3ccc(C(C)(C)C)cc3)C(C(=O)O)=CC[C@H]2c2ccc(C(C)C)cc2)cc1	20*	0	/	9	/	5	15*	5
COCc1c(C(=O)OCC(=O)NCc2ccco2)oc2ccccc12	-2	386	/	-2	/	-6	/	/
Cc1cccc(NC(=O)CNC(=O)c2cccc(S(=O)(=O)NCc3cccs3)c2)c1C	2	483	/	12	/	3	/	/
Cc1ccc(NC(=O)NNC(=O)c2cc3ccccc3cc2O)cc1	13*	300	/	2	/	1	15*	6
Cc1ccc(NC(=O)CSc2nc(C3CC3)nc3sc(C)c(C)c23)c(C)c1	/	/	7	/	20	/	/	/
CC(=O)c1nn(-c2ccc(Cl)cc2)cc1C(=O)c1ccc(C)cc1	21*	i	/	2	/	-1	13*	11
O=C(/C=C/c1cccs1)c1ccc([N+](=O)[O-])cc1	11*	227	2	6	-14	-2	1	7
O=C(O)CCC(=O)Nc1ccc(CN2CCCCC2)cc1	/	/	3	/	17	/	/	/
Cc1cccc(N2CCN(C(=O)CCn3nnc4ccccc43)CC2)c1C	/	/	18	/	-8	/	/	/
COc1cccc(OCC(=O)NN=C2c3ccccc3-c3ccccc32)c1	65*	386	3	-4	5	-2	8	6
NC(=O)c1ccccc1OCC(=O)N1CCc2ccccc2C1	0	917	/	6	/	-14	/	/
CCN1CCc2c(sc(NC(=O)CN3C(=O)c4ccccc4C3=O)c2C(N)=O)C1	0	469	1	-1	10	0	/	/
O=C(CNC(=O)c1ccc(Br)o1)OCc1ccc(Br)cc1	0	472	/	5	/	1	/	/
SMILES	MC4R ag barr	T cell HTS	EP2 antag	MC4R antag cAMP	EP2 mod	Granule exo inh	MC4R barr ag	MOR-DOR barr ag
O=C(Nc1cc(Cl)cc(Cl)c1)c1cccnc1	1	229	/	2	/	-16	/	/
C/C(=N\Nc1ccc(C#N)cc1[N+](=O)[O-])c1ccc(O)cc1	10*	138	6	4	-23	-4	6	8
COc1ccc(C(=O)Nc2ccc(OCc3ccccc3)cc2)cc1[N+](=O)[O-]	30*	473	10	0	-8	2	10*	7
CCCCCC1C(=O)CCC1CC(=O)OC (stereo not drawn)	1	/	10	-3	13	3	/	/
O=C(CSc1ncnc2c1cnn2-c1ccccc1)Nc1ccccc1	18*	428	8	14	-2	0	5	5
Nc1nonc1-c1nc2ccccc2n1Cc1ccc(Cl)cc1	11*	388	7	-6	37	-1	-1	5
O=C(Nc1nccs1)c1ccc(-c2ccccc2[N+](=O)[O-])o1	-2	0	/	-3	/	-6	/	/
COc1cc(-c2cc(NC(C)=O)c3ncc(-c4cc(OC)c(OC)c(OC)c4)n3c2)cc(OC)c1OC	9.6*	/	/	-33	/	4	9.3*	2
CCCCCCCCCCOC(=O)Cn1c(COc2ccccc2)[n+](C)c2ccccc21	18*	304	/	-4	/	66*	29*	23*
COc1ccc(/C=C/C(=O)Nc2sc(Cc3ccccc3)c(C)c2C(N)=O)cc1	25*	281	9	-6	1	0	16*	8
CC(C)NC(=O)N(C)C[C@@H]1Oc2cc(C#Cc3ccccn3)ccc2S(=O)(=O)N([C@@H](C)CO)C[C@H]1C	0	/	/	4	/	-2	/	/
CCOC(=O)N(C)c1c(CC)nc2c(OCc3ccc(F)c(F)c3)cccn12	0	/	/	-5	/	-8	/	/
CC(CCc1ccccc1)NC(=O)COC(=O)c1ccc([N+](=O)[O-])cc1 (stereo not drawn)	-1	325	/	8	/	2	/	/
COc1ccc(OC)c(/C=N/NC(=O)c2[nH]nc3c2CCc2ccccc2-3)c1	0	233	7	4	-55	13	/	/
CN(Cc1nc2ccc(Cl)cc2[nH]1)C(=O)COc1ccc2nsnc2c1	/	/	14	/	-58	/	/	/
CCOc1ccc(N(CC(=O)Nc2ccc(F)c(F)c2)S(=O)(=O)c2c(C)noc2C)cc1	9.6*	276	19	-1	-1	1	1	7
